Screens: PubChem BioAssay, Sanford-Burnham Center for Chemical Genomics
HKDC1 inhibitor – HKDC1 hexokinase inhibitors, primary screen, biochemical, fluorescence, uHTS; recombinant HKDC1, G6PDH/diaphorase resazurin coupled fluorescence; inhibition, % at 20 µM; 340,000 tested, 0.16% active; Q2TB90;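 active means inhibition above about 35% when tested at 20 µM, limit read from the data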;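 further: plate controls were DMSO wells with enzyme for no effect and DMSO wells lacking enzyme for full effect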
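Assay system – recombinant HKDC1 (HK5) hexokinase enzyme, produced in-house · Input – HKDC1 at 5 µg/mL · Reagent – glucose plus 1 mM ATP as hexokinase substrates · Timing – 90 min reaction incubation at room temperature, dark · Measured by – G6PDH/diaphorase-coupled fluorescence, 1 mM NADP, 100 µM resazurin, 525/613 nm · Benchmarks – DMSO-enzyme wells negative, buffer-substituted wells positive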
LMPTP block – LMPTP phosphatase inhibitors, primary screen, biochemical, fluorescence intensity, uHTS | inhibition, % at 20 µM | Low molecular weight phosphotyrosine protein phosphatase (Homo sapiens), P24666 | AID 651560, 2012 | 360,000 tested, 0.22% active | recombinant LMPTP-A, OMFP fluorogenic substrate;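 active means compounds that cut the enzyme signal by at least half of the control window in the single-dose screen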;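 further: plate controls were DMSO wells with enzyme plus substrate for no effect and substrate without enzyme for full effect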
Target sequence (P24666 whole entry, looked up): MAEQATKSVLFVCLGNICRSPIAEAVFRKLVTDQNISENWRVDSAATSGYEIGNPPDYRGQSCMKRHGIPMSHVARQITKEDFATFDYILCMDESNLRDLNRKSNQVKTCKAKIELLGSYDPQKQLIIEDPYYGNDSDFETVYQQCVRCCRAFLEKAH
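Assay system: LMPTP-A phosphatase enzyme | Input: 0.625 nM enzyme | Also added: Fluorogenic phosphatase substrate OMFP at 400 µM final | Compound dosing: One test concentration per compound, 20 µM, with 3% DMSO overall | Schedule: 50 min enzyme reaction at room temperature, protected from light | Signal: Fluorescence intensity | Benchmarks: no-enzyme and uninhibited controls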
Scp-1 inhibitor – Scp-1 phosphatase inhibitors, primary screen, biochemical, colorimetric, uHTS. Carboxy-terminal domain RNA polymerase II polypeptide A small phosphatase 1 (Homo …. Recombinant Scp1, phosphopeptide, malachite green phosphate absorbance. inhibition, % at 20 µM. 340,000 tested, 0.88% active;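 active means inhibition above about 50% at 20 µM, limit read from the data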;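 further: plate controls were DMSO wells with enzyme for no effect and wells lacking enzyme for full effect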
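System: truncated SCP-1 phosphatase (76-261aa); medium: Tris acetate buffer pH 5.5 with MgCl2 and Tween-20; incubation: 45 min room-temperature reaction, 5 min colour, 30 min stabiliser; compound: single 20 µM dose, 1% DMSO; reagent: Phosphorylated 17-residue peptide substrate; read-out: % inhibition at 20 µM; technique: colorimetric free-phosphate detection, absorbance 630 nm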
SUMO1 PPI mod – modulators of SUMO1 protein-protein interactions, primary screen, biochemical, uHTS; AID 602429, 2012; inhibition, % at 20 µM; Small ubiquitin-related modifier 1 (Homo sapiens), P63165; 360,000 tested, 0.33% active; SUMO1 binding to a labelled peptide, TR-FRET, 1 h; in the data active means inhibition above about 37%
STEP block – STEP phosphatase inhibitors, primary screen, biochemical, fluorescence intensity, uHTS; recombinant STEP, OMFP fluorogenic substrate; Tyrosine-protein phosphatase non-receptor type 5 (Homo sapiens), P54829; 360,000 tested, 0.25% active; inhibition, % at 20 µM;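 active means inhibition at 20 µM, scaled per plate between control wells, above about 37%, limit read from the data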;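 further: 0% = DMSO with enzyme and substrate and 100% = substrate only without enzyme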
Target sequence (P54829 whole entry, looked up): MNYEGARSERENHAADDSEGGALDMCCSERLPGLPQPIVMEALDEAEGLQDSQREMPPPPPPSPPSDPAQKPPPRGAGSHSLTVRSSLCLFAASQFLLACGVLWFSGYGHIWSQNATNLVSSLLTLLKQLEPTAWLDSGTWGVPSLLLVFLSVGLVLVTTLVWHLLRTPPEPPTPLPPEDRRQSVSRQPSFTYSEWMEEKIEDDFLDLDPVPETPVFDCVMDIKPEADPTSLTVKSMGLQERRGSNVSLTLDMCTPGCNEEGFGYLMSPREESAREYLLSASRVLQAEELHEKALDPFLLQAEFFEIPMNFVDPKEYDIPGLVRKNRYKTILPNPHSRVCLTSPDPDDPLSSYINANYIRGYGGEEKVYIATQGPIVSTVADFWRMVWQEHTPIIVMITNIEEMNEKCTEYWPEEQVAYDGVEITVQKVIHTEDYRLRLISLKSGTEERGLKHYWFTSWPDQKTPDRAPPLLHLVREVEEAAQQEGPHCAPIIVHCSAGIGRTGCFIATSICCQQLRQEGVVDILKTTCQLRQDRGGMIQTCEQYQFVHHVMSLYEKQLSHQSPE
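material = STEP tyrosine phosphatase | reagent = fluorogenic phosphatase substrate OMFP at 25 µM final | doses = single compound dose of 20 µM, 1% DMSO final | schedule = 20 min reaction, room temperature, in the dark | measured by = fluorescence, 480/540 nm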
DNMT1 inh – human DNMT1 methyltransferase inhibitors, primary screen, biochemical, molecular beacon, fluorescence, HinP1I cleavage, uHTS; 360,000 tested, 0.83% active; inhibition (reported as % activation of signal), % at 10 µM; AID 588458, 2011; DNA (cytosine-5)-methyltransferase 1 (Homo sapiens), P26358; in the data active means inhibition above about 50%
Scp1 confirm – Scp-1 phosphatase inhibitors, retest, confirmation, biochemical, colorimetric, single concentration; 2,500 tested, 61% active; shares compounds with Scp-1 inhibitor; recombinant SCP-1 catalytic domain, phosphate release, malachite green absorbance; inhibition, % at 20 µM;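 further: plate controls were DMSO with enzyme for no effect and buffer wells lacking enzyme for full effect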
Scp-1 MG ctr – colorimetric readout interference by compounds, confirmation, artefact control for Scp-1 inhibitor project, biochemical, single concentration; shares compounds with Scp-1 inhibitor; Colorimetric interference counterscreen, malachite green absorbance 630 nm; 2,500 tested, under 10 active; AID 540313, 2011; apparent inhibition (interference), % at 20 µM;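 further: compounds added after enzyme reaction finished so only phosphate colour detection is probed; plate controls were DMSO wells with completed Scp-1 reaction for no effect and substrate wells lacking enzyme for full effect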
Scp1 DSF – Scp-1 binding by thermal shift, confirmation, orthogonal assay for Scp-1 inhibitor project, biophysical, differential scanning fluorimetry | shares compounds with Scp-1 inhibitor | Recombinant SCP1, Sypro Orange thermal shift Tm | thermal shift relative to vanadate control, % at 40 µM | 1,500 tested, 25% active;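 active means substances whose mean melting-temperature shift, as a percentage of the reference inhibitor's shift, reaches about 5.3%, limit read from the data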;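 further: 0% = Tm of DMSO wells and 100% = Tm with sodium orthovanadate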
* = called active by the depositor; nt = not tested or not shown. Compounds with a hit are over-represented: about 1.8% of the library has one in this group of screens.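 How the source made its calls, unless noted: active means inhibition of at least 30% at 20 µM; inactive means the rest.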

SMILES	HKDC1 inhibitor	LMPTP block	Scp-1 inhibitor	SUMO1 PPI mod	STEP block	DNMT1 inh	Scp1 confirm	Scp-1 MG ctr	Scp1 DSF
CC(=O)Nc1ccc(-n2nnnc2SCC(=O)NC2CCCC2)cc1	-7	1	-6	3	-2	-1	nt	nt	nt
O=C(COC(=O)c1cncc(Br)c1)Nc1nnc(-c2ccccc2)o1	-2	7	60*	14	2	27	71*	-12	6.1*
N#CCC(=O)N/N=C/c1ccc(Sc2nc3ccccc3s2)o1	2	1	99*	-15	0	8	81*	-11	8.1*
COc1ccccc1N1CCN(C(=O)CSc2nnc(C)n2C2CC2)CC1	-5	-2	2	-1	-4	2	nt	nt	nt
O=C(CSc1nc(-c2ccc(F)cc2)nc2ccc(F)cc12)Nc1cccc(C(=O)O)c1	1	45	72*	-5	24	-1	75*	-11	2
O=C(c1coc(=O)c(Br)c1)N1CCC(C(O)(c2ccccc2)c2ccccc2)CC1	4	-1	-13	-7	1	-2	nt	nt	nt
Cc1ccc(NC(=O)c2cccc(NC(=O)/C=C/c3ccco3)c2)cc1C	-1	3	-14	-1	-1	8	nt	nt	nt
O=C1COc2ccc(S(=O)(=O)N3CCC(C(=O)NCc4ccc(F)cc4)CC3)cc2N1	2	0	-5	4	1	1	nt	nt	nt
COc1cc(C(=O)Nc2ccc3c(c2)Cc2ccccc2-3)cc(OC)c1OC	15	0	-1	4	-1	-5	nt	nt	nt
COc1ccc(CNC(=O)C2CCCN2C(=O)NCc2ccccc2)cc1 (stereo not drawn)	-5	-2	1	2	-2	1	nt	nt	nt
COc1ncnc2c1oc1nc(C)c3c(c12)CC(C)(C)OC3	20	-1	-3	3	1	2	nt	nt	nt
CCNC(=O)C1(C)CCCN(C(=O)CCc2cccs2)C1 (stereo not drawn)	nt	-2	nt	2	1	-3	nt	nt	nt
O=C(Cn1c(=O)oc2cc(S(=O)(=O)N3CCCCCC3)ccc21)NC1CCCCCCC1	0	2	101*	9	2	24	54*	-9	-13
COc1ccc(CC(=O)NNC(=O)COc2ccc3ccccc3c2)cc1	-2	16	57*	-1	2	41	52*	-14	-17
Cc1cccc(N2CCN(C(=O)CCCCCn3c(=S)[nH]c4ccc(N5CCOCC5)cc4c3=O)CC2)c1C	17	5	82*	-30	8	-4	-13	-19	nt
O=C(Cn1cnc2c(OCc3ccccc3)ncnc21)NCc1ccccn1	-3	-2	4	1	3	4	nt	nt	nt
COCCCN1C(=O)C(CC(=O)NCC2CCCCC2)CC(C(=O)N(C(C)C)C(C)C)=C1C (stereo not drawn)	nt	0	nt	-3	-1	-6	nt	nt	nt
O=c1[nH]c(/C=C\c2ccc(O)c(O)c2)nc(O)c1[N+](=O)[O-]	0	-1	23	3	5	14	45*	-2	6.2*
COc1ccc(CNC(=O)CN2CCN(S(=O)(=O)c3cccs3)CC2)cc1OC	-3	-3	-10	-5	-1	-5	nt	nt	nt
C[N+]1(CC2COC3(CCCCC3)O2)CCCC1 (stereo not drawn)	-17	-2	61*	-2	-3	-1	0	-2	nt
COc1ccc(CCNC(C(=O)Nc2cc(C)cc(C)c2)c2ccccc2)cc1 (stereo not drawn)	5	4	54*	2	0	-3	-9	-5	nt
Cc1cccc(NC(=O)COc2ccc(/C=C\c3[nH]c(=O)[nH]c(=O)c3[N+](=O)[O-])cc2)c1	16	55*	79*	20	21	13	74*	-14	5.5*
CCNc1nc(NCC)n2c(SCC(=O)Nc3ccccc3)nnc2n1	-4	-1	-9	3	-2	0	nt	nt	nt
O=C(O)c1cc(-c2ccc(/C=N/NC(=S)Nc3ccccc3)o2)ccc1Cl	7	1	52*	22	1	18	59*	-2	12*
CC(=O)N/N=C/c1ccccc1OCCOc1cccc(C)c1	-7	1	-13	-1	-4	0	nt	nt	nt
SMILES	HKDC1 inhibitor	LMPTP block	Scp-1 inhibitor	SUMO1 PPI mod	STEP block	DNMT1 inh	Scp1 confirm	Scp-1 MG ctr	Scp1 DSF
CON=C(C(=O)NC1C(=O)N2C(C(=O)O)=C(CSc3nc(=O)c(=O)[nH]n3C)CSC12)c1csc(N)n1 (stereo not drawn)	-3	1	65*	33	11	47	52*	-11	3
COc1cccc(NC(=O)C2(C)CCN2C(=O)Cc2ccc(C(C)C)cc2)c1 (stereo not drawn)	nt	1	nt	2	0	4	nt	nt	nt
CCOC1=C2CN(S(=O)(=O)c3ccc(C)cc3)C(c3cccc(Cl)c3)CC2NC(c2ccccc2)C1 (stereo not drawn)	nt	5	nt	2	nt	nt	nt	nt	nt
COc1ccncc1-c1ccccc1C1=CC(=O)CC(C)(C)C1=O	nt	-1	nt	-25	1	0	nt	nt	nt
CCCN1CCC(=O)N(CCN=[N+]=[N-])CC1	-6	-2	-10	-3	0	0	nt	nt	nt
O=C(/C=C/c1ccc(Cl)cc1)NC(=S)Nc1ccccc1C(=O)O	11	3	58*	-2	6	5	67*	-13	7.8*
